Assay outcomes: PubChem, Johns Hopkins Ion Channel Center
Rows were chosen to be rich in hits. Some 3.5% of all compounds tested hit in one or more screens of this group.
RGS4 block – human RGS4 inhibition. P49798. 0.45% of 310,000 active. B-score at 10 µM. HEK293 M3R/RGS4 inducible, Fluo-4 calcium flux; active compounds read high; triggered by carbachol at its EC20;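 active means B-score, a plate-corrected calcium signal, over three deviations above library mean, with baseline fluorescence within five deviations of library mean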;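 further: RGS4 expression induced by doxycycline in cells with stable M3 receptor; B-score is computed from the integrated fluorescence ratio over baseline after carbachol; higher B-score means a larger calcium signal and so more RGS4 inhibition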
Target sequence (P49798 whole entry, looked up): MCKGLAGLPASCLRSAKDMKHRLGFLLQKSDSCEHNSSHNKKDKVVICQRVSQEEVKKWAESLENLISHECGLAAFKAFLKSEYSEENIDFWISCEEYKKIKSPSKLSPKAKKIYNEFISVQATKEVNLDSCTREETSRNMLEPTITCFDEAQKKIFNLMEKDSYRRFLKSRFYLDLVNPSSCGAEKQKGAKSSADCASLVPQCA
MrgX1 antagonist – human MrgX1 receptor antagonism, primary screen; Q96LB2; MRGX1-HEK293 calcium flux, Fluo-4, BAM8-22 antagonism; active compounds read low; B-score at 10 µM; 1.3% of 310,000 active; AID 588676;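 active means calcium-response B-score plate-corrected more than 3 library SD below zero, starting fluorescence within 5 deviations, no agonist response on first addition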;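 further: peak minus trough fluorescence over baseline after final BAM8-22 challenge near maximal dose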
Target sequence (Q96LB2 whole entry, looked up): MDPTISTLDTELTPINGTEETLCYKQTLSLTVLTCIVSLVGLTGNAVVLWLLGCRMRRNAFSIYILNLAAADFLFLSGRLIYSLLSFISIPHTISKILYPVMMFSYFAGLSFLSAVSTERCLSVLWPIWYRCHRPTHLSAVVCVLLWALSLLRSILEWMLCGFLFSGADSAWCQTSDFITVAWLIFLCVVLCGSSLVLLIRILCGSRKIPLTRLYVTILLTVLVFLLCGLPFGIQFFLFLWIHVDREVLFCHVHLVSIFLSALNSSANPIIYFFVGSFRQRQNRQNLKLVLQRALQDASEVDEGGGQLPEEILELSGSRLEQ
RGS4 pot – potentiators or activators of RGS4; B-score at 10 µM; HEK293 M3R/inducible RGS4, carbachol calcium flux Fluo4; active compounds read low; AID 463111; 0.92% of 310,000 active;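 active means B-score of the integrated calcium signal more than 4 SD below the library mean, with starting fluorescence not abnormally high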;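 further: negative B-score means reduced calcium response which marks RGS4 activation or potentiation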
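test system = HEK293 cells with stable M3R and inducible RGS4 | schedule = recording 10 s baseline at 1 Hz, 100 s post-agonist | technique = Fluo4-AM (2 µM) calcium-flux fluorescence, kinetic read | measure = Agonist-evoked peak-minus-minimum fluorescence over baseline, integrated ratio, B score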
MrgX1 allo act – human MrgX1 positive allosteric modulation, primary screen. Q96LB2. MrgX1-HEK293, Fluo-4 calcium flux, FDSS; active compounds read high. B-score at 10 µM. 0.63% of 310,000 active;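 active means plate-corrected calcium response at least 3 library SD above typical, normal starting fluorescence, not activating the receptor alone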;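 further: compound read alongside a low EC10 to EC30 dose of BAM8-22 agonist; peak minus trough fluorescence over baseline measured at the second addition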
MrgX1 agonist – agonists of human MrgX1 receptor | 0.44% of 310,000 active | MrgX1-HEK293 cells, Fluo-4 calcium fluorescence, agonist mode; active compounds read high | Q96LB2 | AID 588627 | B-score at 10 µM;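 active means calcium response B-score plate-corrected fluorescence ratio at least 3 library SD, with starting fluorescence B-score inside 5 SD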
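Material: MrgX1-expressing HEK293 cells; input: 15,000 cells per well; doses: test compound given as first of three sequential additions; schedule: overnight plating before 1 h dye loading; technique: Fluo-4 NW calcium-flux fluorescence, kinetic read; evaluation: baseline-normalised fluorescence change ratio, B-scored; control set: plate-wise positive and negative controls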
RGS4 activ val – RGS4 activation, validation assay. shares compounds with RGS4 pot. HEK293 M3R/RGS4 inducible, carbachol calcium flux Fluo4. inhibition, % at 10 µM. 89% of 1,100 active;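 active means inhibition above 3 SD of the buffer control wells, cut at about 41% in these data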;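 further: signal is the integrated peak-minus-minimum Fluo4 fluorescence over baseline ratio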
M3R Ca counter – RGS4 activator counter-screen hit in non-induced cells; shares compounds with RGS4 pot; HEK293 M3R non-induced RGS4, Fluo4 calcium flux; after carbachol challenge at its EC90; inhibition, % at 10 µM; 82% of 1,100 active;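 active means inhibition exceeding 3 SD of buffer-only control wells, cut at about 26% in these data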;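 further: percent drop in integrated peak-minus-baseline over baseline Fluo4 ratio after carbachol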
Active calls of the source: *; i = inactive; . = not tested or not shown.

SMILES	RGS4 block	MrgX1 antagonist	RGS4 pot	MrgX1 allo act	MrgX1 agonist	RGS4 activ val	M3R Ca counter
COc1ccccc1N1CCN(C2CCCCC2NS(=O)(=O)c2ccccc2)CC1 (configuration not stated)	i	i	i	i	i	.	.
O=C1CC(N2CCN(C/C=C/c3ccccc3)CC2)C(=O)N1Cc1cccs1 (configuration not stated)	i	i	-7.9*	i	i	94*	26*
Cc1ccccc1N1CCN(C2CCCN(C(=O)c3cn4cccc(C)c4n3)C2)CC1 (configuration not stated)	i	.	-9.7*	.	.	50*	0
Cc1ccc(C)c(NC(=S)N/N=C/C(C)c2ccccc2)c1 (configuration not stated)	i	i	i	i	i	.	.
CC(=O)NCCNC(=O)C1CCC(CNc2nc(=S)[nH]c3ccccc23)CC1 (configuration not stated)	i	i	i	i	i	.	.
O=C(c1cccc(COc2ccc(Cl)cc2Cl)c1)N1CCN(c2ccccn2)CC1	i	i	-7.9*	i	i	94*	80*
COc1cc2nc(Nc3ccc(C)c(C)c3)nc(N)c2cc1OC	i	i	-10*	i	i	61*	0
Nc1ccc2c(c1)C(=O)C(=O)c1ccccc1-2	i	i	-8.7*	i	i	68*	48*
Brc1cccc(-c2cnc3n2CCCCC3)c1	i	i	-7.9*	i	i	84*	56*
c1ccc(-c2cc(-c3nc4ccccc4[nH]3)c3ccccc3n2)cc1	i	i	-9.6*	i	i	94*	77*
CC(C)OCCCN(C)C1CCN(S(=O)(=O)c2ccc(-c3cc(C(F)(F)F)no3)s2)CC1	i	i	-7.7*	i	i	49*	84*
Cc1cc(C)cc(NC(=O)c2ccc(Cn3nc(C)c(Cl)c3C)o2)c1	i	i	-12*	i	i	70*	64*
COc1ccc(N2CCN(c3ncnc4scc(-c5ccccc5)c34)CC2)cc1	i	i	-7.9*	i	i	54*	0
Cn1c(N)c(C(=O)COC(=O)CNS(=O)(=O)c2cccc(Cl)c2)c(=O)n(C)c1=O	i	i	i	i	i	.	.
Nc1c(C(=O)Nc2ccc(Br)cc2)sc2nc(-c3ccco3)ccc12	i	i	i	i	i	.	.
CCC(CC)C(=O)Nc1cccc(C(=O)N2CCCCCC2)c1	i	i	i	i	i	.	.
O=C(Nc1cc(C(F)(F)F)ccc1Cl)c1ccncc1	i	i	i	i	i	.	.
CN(C)CCN(C(=O)c1ccc(C(=O)c2ccccc2)cc1)c1nc2cc3c(cc2s1)OCCO3	i	i	-9.1*	i	i	90*	74*
O=C(N/N=C\c1cn[nH]c1-c1ccc(Cl)cc1)c1cccs1	i	i	i	i	i	.	.
Cc1cc(OC(C)C(=O)NNC(=O)Nc2ccc(F)cc2F)cc(C)c1Cl (configuration not stated)	i	i	i	i	i	.	.
Cc1cccc(OCc2nc(C#N)c(N3CC(C)CC(C)C3)o2)c1 (configuration not stated)	i	i	-9.1*	i	i	94*	70*
CCOC(=O)N1CCC(NC2CCCCCCC2)CC1	i	i	-8.1*	i	i	82*	0
CSc1ccccc1N=CC1=C(O)CC(C)(C)CC1=O	i	i	i	i	i	.	.
O=C(c1ccco1)N1CCN(C(=O)N2CCCCC2)CC1	i	i	i	i	i	.	.
Cc1cccc(N=C2NC(=O)/C(=C/c3cccnc3)S2)c1C	i	i	i	i	i	.	.
SMILES	RGS4 block	MrgX1 antagonist	RGS4 pot	MrgX1 allo act	MrgX1 agonist	RGS4 activ val	M3R Ca counter
O=C(Nc1cccc(/C=C/c2ccccn2)c1)c1ccc(-n2cncn2)c([N+](=O)[O-])c1	i	i	-7.7*	i	i	.	.
CCN1CCN(Cc2cccc(Oc3ccccc3)c2)CC1	i	i	-8*	i	i	62*	84*
NS(=O)(=O)c1ccc(CCNCc2cc(Cl)ccc2OCc2ccccc2)cc1	i	-7.2*	i	i	i	.	.
COc1cc(C)ccc1NC(=O)Cc1csc(NC(=O)Nc2ccccc2OC)n1	i	i	-10*	i	i	94*	91*
O=C(CCc1ccccc1)NNC(=O)c1ccc(Cl)cc1	i	i	i	i	i	.	.
COc1ccc(-n2c(C)cc(/C=C3/SC(=S)N(C)C3=O)c2C)cc1	i	i	i	i	i	.	.
S=c1[nH]nc(-c2ccc(Br)cc2)n1Cc1ccco1	i	i	-8*	i	i	93*	78*
COc1ccc(OC)c(Nc2c3ccccc3nc3ccccc23)c1	i	i	i	i	i	.	.
OCCCNc1cc(-c2ccccc2)nc2cc(-c3ccc(F)cc3)nn12	i	i	-8.8*	i	i	68*	42*
O=C(CN1CCCCCC1)N1c2ccccc2C=Cc2ccccc21	i	i	-7.6*	i	i	.	.
CCCc1nnc(SCC(=O)N2CCCC2)n1Cc1ccco1	i	i	i	i	i	.	.
COc1ccccc1OCC(=O)Nc1cc(Cl)ccc1Oc1ccccc1	i	i	-9.1*	i	i	0	0
Oc1ccccc1Oc1ncc(Br)c(N2CCOCC2)n1	i	i	-11*	i	i	92*	64*
COc1ccc(CCN2C(=NC(=O)CC(C)C)SC3CS(=O)(=O)CC32)cc1 (configuration not stated)	i	i	i	i	i	.	.
O=C(CN(C1CCCCC1)S(=O)(=O)c1ccccc1)N1CCCC1	i	i	i	i	i	.	.
